Active and inactive are the calls of the source. The calls are words filed in the database; no cut-off is given here.
Experiments:
Dipeptidyl peptidase 2 = Dipeptidyl peptidase 2 (Homo sapiens, UniProt Q9UHL4); test: In vitro inhibition of DPP-II
Prolyl endopeptidase FAP = biological target: T1, Prolyl endopeptidase FAP (Homo sapiens, UniProt Q12884); test: In vitro inhibition of FAP, seprase
T1 sequence (Q12884 whole entry): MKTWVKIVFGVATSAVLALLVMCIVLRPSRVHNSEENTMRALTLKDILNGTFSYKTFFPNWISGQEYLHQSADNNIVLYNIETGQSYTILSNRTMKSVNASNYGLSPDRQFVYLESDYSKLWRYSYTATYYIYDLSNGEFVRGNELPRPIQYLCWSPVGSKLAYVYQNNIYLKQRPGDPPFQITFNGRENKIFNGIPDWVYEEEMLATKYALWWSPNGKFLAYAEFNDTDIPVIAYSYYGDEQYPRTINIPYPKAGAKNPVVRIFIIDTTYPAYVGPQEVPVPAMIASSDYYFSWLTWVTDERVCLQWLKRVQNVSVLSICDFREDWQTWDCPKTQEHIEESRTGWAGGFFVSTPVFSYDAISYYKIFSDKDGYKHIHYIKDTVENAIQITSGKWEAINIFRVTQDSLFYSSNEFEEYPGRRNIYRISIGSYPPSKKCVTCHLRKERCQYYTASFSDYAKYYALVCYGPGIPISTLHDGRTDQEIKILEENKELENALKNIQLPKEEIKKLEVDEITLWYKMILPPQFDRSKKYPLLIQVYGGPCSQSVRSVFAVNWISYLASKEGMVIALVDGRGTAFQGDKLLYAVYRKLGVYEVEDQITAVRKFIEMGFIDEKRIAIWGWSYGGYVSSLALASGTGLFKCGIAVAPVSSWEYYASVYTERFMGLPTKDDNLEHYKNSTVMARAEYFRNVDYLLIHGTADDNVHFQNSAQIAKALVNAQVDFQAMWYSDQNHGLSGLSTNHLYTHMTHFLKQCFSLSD
Summary of the method: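 FAP cDNA was cloned into the pBacPAC8-CD5 vector, then the enzyme was expressed and purified. Activity was measured with Gly-Pro-pNA as substrate at 6 mM.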

Dipeptidyl peptidase 8 = Dipeptidyl peptidase 8 (Homo sapiens, UniProt Q6V1X1); test: In vitro inhibition of DPP-8
Dipeptidyl peptidase 8, sequence (Q6V1X1 whole entry): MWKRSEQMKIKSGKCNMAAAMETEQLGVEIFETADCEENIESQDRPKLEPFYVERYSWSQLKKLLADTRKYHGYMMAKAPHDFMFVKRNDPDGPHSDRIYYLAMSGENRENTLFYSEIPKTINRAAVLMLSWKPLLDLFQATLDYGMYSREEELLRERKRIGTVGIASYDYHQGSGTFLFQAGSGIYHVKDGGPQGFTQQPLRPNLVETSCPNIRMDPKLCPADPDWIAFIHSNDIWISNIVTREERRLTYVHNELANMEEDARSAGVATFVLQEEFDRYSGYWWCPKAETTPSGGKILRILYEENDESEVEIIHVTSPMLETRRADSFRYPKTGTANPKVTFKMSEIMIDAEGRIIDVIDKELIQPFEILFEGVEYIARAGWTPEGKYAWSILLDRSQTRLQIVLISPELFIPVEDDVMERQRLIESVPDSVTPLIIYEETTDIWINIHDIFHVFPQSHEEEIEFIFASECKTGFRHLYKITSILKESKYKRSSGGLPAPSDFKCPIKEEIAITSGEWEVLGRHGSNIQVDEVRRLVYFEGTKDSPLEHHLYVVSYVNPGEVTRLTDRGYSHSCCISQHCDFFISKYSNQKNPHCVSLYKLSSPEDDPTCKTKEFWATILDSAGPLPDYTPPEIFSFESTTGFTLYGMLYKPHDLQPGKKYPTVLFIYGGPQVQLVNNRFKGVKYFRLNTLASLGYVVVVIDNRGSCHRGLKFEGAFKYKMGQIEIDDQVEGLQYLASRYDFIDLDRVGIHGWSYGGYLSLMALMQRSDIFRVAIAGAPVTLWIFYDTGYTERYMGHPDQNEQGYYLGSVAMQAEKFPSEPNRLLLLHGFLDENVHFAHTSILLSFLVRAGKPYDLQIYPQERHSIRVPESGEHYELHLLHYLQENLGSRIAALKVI

Rattus norvegicus = organism: Rattus norvegicus; conditions: 10 mg/kg
[1] = biological target: Dipeptidyl peptidase 4 (Rattus norvegicus) (UniProt P14740); test: Ex vivo inhibition of plasma DPP-4 activity in rats 30 minutes after 10 mg/kg oral dose; format: functional, organism-based; parameters: dose 10 mg/kg; conditions: at 10 mg/kg
Dipeptidyl peptidase 4 (Rattus norvegicus), sequence (P14740 whole entry, looked up): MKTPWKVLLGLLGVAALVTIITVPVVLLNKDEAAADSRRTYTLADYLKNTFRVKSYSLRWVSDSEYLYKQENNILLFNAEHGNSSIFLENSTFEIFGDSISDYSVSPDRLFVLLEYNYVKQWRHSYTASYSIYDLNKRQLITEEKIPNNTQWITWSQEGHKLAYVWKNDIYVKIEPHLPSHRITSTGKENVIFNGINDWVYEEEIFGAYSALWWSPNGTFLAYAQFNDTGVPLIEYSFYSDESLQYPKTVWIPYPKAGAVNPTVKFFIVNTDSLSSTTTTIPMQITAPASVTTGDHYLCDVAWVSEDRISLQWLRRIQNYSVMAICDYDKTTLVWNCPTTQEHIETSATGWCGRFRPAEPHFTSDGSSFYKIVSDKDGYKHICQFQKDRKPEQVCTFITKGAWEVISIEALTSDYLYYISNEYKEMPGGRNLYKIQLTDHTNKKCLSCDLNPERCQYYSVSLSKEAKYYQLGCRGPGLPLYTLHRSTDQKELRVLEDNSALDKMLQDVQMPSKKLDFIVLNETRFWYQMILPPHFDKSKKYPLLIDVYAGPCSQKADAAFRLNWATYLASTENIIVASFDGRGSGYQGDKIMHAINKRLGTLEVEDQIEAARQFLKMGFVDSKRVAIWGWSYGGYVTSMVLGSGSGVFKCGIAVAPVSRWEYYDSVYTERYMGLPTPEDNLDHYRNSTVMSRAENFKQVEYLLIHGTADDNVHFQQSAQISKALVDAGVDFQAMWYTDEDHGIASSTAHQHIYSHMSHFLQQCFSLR
Summary of the method: (§1)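 Adult male Wistar rats got a single oral gavage dose of 10 mg/kg at 0 h. Blood was collected over time and plasma DPP-IV activity was read as the cleavage rate of Gly-Pro-AMC. Means ± SEM, n = 4/group.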

[2] = biological target: Dipeptidyl peptidase 4 (Rattus norvegicus) (UniProt P14740); test: Ex vivo inhibition of plasma DPP-4 activity in rats 8 hours after 10 mg/kg oral dose; format: functional, organism-based; parameters: dose 10 mg/kg; conditions: at 10 mg/kg; summary of the method: as §1

In the case of `C[C@H](CC(=O)NC(C)(C)c1ccccc1)NCC(=O)N1CCC[C@H]1C#N`, the IC50 (Dipeptidyl peptidase 2) is reported as over 20 µM and the IC50 (Prolyl endopeptidase FAP) is reported as over 20 µM.
`CC(C)(CC(=O)Nc1ccc(F)c(F)c1)NCC(=O)N1CCC[C@H]1C#N` gave an IC50 (Dipeptidyl peptidase 2) of over 20 µM, an IC50 (Dipeptidyl peptidase 8) of over 20 µM and an IC50 (Prolyl endopeptidase FAP) of over 20 µM.
Molecule `CC(C)(NC(=O)CCNCC(=O)N1CCC[C@H]1C#N)c1ccccc1` has an IC50 (Dipeptidyl peptidase 2) of over 20 µM and an IC50 (Prolyl endopeptidase FAP) of over 20 µM.
Molecule `CC(C)(CC(=O)NCCc1ccccn1)NCC(=O)N1CCC[C@H]1C#N` has an IC50 (Dipeptidyl peptidase 2) of over 20 µM, an IC50 (Dipeptidyl peptidase 8) of over 20 µM and an IC50 (Prolyl endopeptidase FAP) of over 20 µM. For the same molecule, the inhibition (Rattus norvegicus) was “Active”.
`COc1ccc(NC(=O)CC(C)(C)NCC(=O)N2CCC[C@H]2C#N)c(OC)c1OC` was tested, and the IC50 (Dipeptidyl peptidase 2) was over 20 µM, the IC50 (Dipeptidyl peptidase 8) was over 20 µM and the IC50 (Prolyl endopeptidase FAP) was over 20 µM.
For `Cc1ccc(CCNC(=O)CC(C)(C)NCC(=O)N2CCC[C@H]2C#N)cc1`, the IC50 (Dipeptidyl peptidase 2) was over 20 µM, the IC50 (Dipeptidyl peptidase 8) was over 20 µM and the IC50 (Prolyl endopeptidase FAP) was over 20 µM.
Molecule `CC(C)(CC(=O)Nc1ccc(F)cc1)NCC(=O)N1CCC[C@H]1C#N` has an IC50 (Dipeptidyl peptidase 2) of over 20 µM, an IC50 (Dipeptidyl peptidase 8) of over 20 µM and an IC50 (Prolyl endopeptidase FAP) of over 20 µM.
`N#C[C@@H]1CCCN1C(=O)CNCCC(=O)NCc1ccccc1` was tested, and the IC50 (Prolyl endopeptidase FAP) was over 20 µM.
Molecule `COc1ccc(NC(=O)CC(C)(C)NCC(=O)N2CCC[C@H]2C#N)cc1OC` has an inhibition [1] of over 80%, an inhibition [2] of over 50% and an IC50 (Dipeptidyl peptidase 2) of over 20 µM. The IC50 (Dipeptidyl peptidase 8) was over 20 µM, the IC50 (Prolyl endopeptidase FAP) was over 20 µM and the inhibition (Rattus norvegicus) was “Active”.
Molecule `CC(C)(CC(=O)NCc1ccccc1)NCC(=O)N1CCC[C@H]1C#N` has an IC50 (Dipeptidyl peptidase 2) of over 20 µM, an IC50 (Dipeptidyl peptidase 8) of over 20 µM and an IC50 (Prolyl endopeptidase FAP) of over 20 µM.
`CC(C)(CC(=O)NCCc1ccc(Cl)c(Cl)c1)NCC(=O)N1CCC[C@H]1C#N` showed an IC50 (Dipeptidyl peptidase 2) of over 20 µM, an IC50 (Dipeptidyl peptidase 8) of over 20 µM and an IC50 (Prolyl endopeptidase FAP) of over 20 µM.
For `CC(C)(CC(=O)NCc1ccccn1)NCC(=O)N1CCC[C@H]1C#N`, the IC50 (Dipeptidyl peptidase 2) was over 20 µM, the IC50 (Dipeptidyl peptidase 8) was over 20 µM and the IC50 (Prolyl endopeptidase FAP) was over 20 µM.
For `COc1ccc(CCNC(=O)CC(C)(C)NCC(=O)N2CCC[C@H]2C#N)cc1OC`, the IC50 (Dipeptidyl peptidase 2) was over 20 µM, the IC50 (Dipeptidyl peptidase 8) was over 20 µM and the IC50 (Prolyl endopeptidase FAP) was over 20 µM.
`CC(C)(CC(=O)NCCc1ccc(C(F)(F)F)cc1)NCC(=O)N1CCC[C@H]1C#N` was tested, and the IC50 (Dipeptidyl peptidase 2) was over 20 µM, the IC50 (Dipeptidyl peptidase 8) was over 20 µM and the IC50 (Prolyl endopeptidase FAP) was over 20 µM.
`CC(C)(CC(=O)NCCc1cccc(C(F)(F)F)c1)NCC(=O)N1CCC[C@H]1C#N` gave an IC50 (Dipeptidyl peptidase 2) of over 20 µM, an IC50 (Dipeptidyl peptidase 8) of over 20 µM and an IC50 (Prolyl endopeptidase FAP) of over 20 µM.
`CC(C)(CC(=O)NC(C)(C)Cc1ccccc1)NCC(=O)N1CCC[C@H]1C#N` was tested, and the IC50 (Dipeptidyl peptidase 2) was over 20 µM, the IC50 (Dipeptidyl peptidase 8) was over 20 µM and the IC50 (Prolyl endopeptidase FAP) was over 20 µM.
Work on `Cc1ccc(NC(=O)CC(C)(C)NCC(=O)N2CCC[C@H]2C#N)cc1C` yielded an IC50 (Dipeptidyl peptidase 2) of over 20 µM, an IC50 (Dipeptidyl peptidase 8) of over 20 µM and an IC50 (Prolyl endopeptidase FAP) of over 20 µM.
For `COc1ccc(NC(=O)CC(C)(C)NCC(=O)N2CCC[C@H]2C#N)cc1`, the IC50 (Dipeptidyl peptidase 2) was over 20 µM, the IC50 (Dipeptidyl peptidase 8) was over 20 µM and the IC50 (Prolyl endopeptidase FAP) was over 20 µM.
`CC(C)(CC(=O)Nc1ccc(-c2ccccc2)cc1)NCC(=O)N1CCC[C@H]1C#N` was tested, and the IC50 (Dipeptidyl peptidase 2) was 0.8 µM, the IC50 (Dipeptidyl peptidase 8) was over 20 µM and the IC50 (Prolyl endopeptidase FAP) was over 20 µM.
`CC(C)(CC(=O)NCCc1ccccc1)NCC(=O)N1CCC[C@H]1C#N` gave an IC50 (Dipeptidyl peptidase 2) of over 20 µM, an IC50 (Dipeptidyl peptidase 8) of over 20 µM and an IC50 (Prolyl endopeptidase FAP) of over 20 µM.
`C[C@@H](CC(=O)NC(C)(C)c1ccccc1)NCC(=O)N1CCC[C@H]1C#N` showed an IC50 (Dipeptidyl peptidase 2) of over 20 µM.
In the case of `CC(C)(CC(=O)NC(C)(C)c1ccccc1)NCC(=O)N1CCC[C@H]1C#N`, the IC50 (Dipeptidyl peptidase 2) is reported as over 20 µM, the IC50 (Dipeptidyl peptidase 8) is reported as over 20 µM and the IC50 (Prolyl endopeptidase FAP) is reported as over 20 µM.
`CC(C)(CC(=O)NCCc1ccccc1C(F)(F)F)NCC(=O)N1CCC[C@H]1C#N` gave an IC50 (Dipeptidyl peptidase 2) of over 20 µM, an IC50 (Dipeptidyl peptidase 8) of over 20 µM and an IC50 (Prolyl endopeptidase FAP) of over 20 µM.
`CC(C)(CC(=O)Nc1ccccc1)NCC(=O)N1CCC[C@H]1C#N` was tested, and the IC50 (Dipeptidyl peptidase 2) was over 20 µM, the IC50 (Dipeptidyl peptidase 8) was over 20 µM and the IC50 (Prolyl endopeptidase FAP) was over 20 µM.
Work on `N#C[C@@H]1CCCN1C(=O)CNCCC(=O)NCCc1ccccc1` yielded an IC50 (Prolyl endopeptidase FAP) of over 20 µM.

— ChEMBL document CHEMBL1137592, “3-[2-((2S)-2-cyano-pyrrolidin-1-yl)-2-oxo-ethylamino]-3-methyl-butyramide analogues as selective DPP-IV inhibitors for the treatment of type-II diabetes” (Bioorg Med Chem Lett, 2007)
